Experimental data published in ChEMBL document CHEMBL1649199 (Antimicrob Agents Chemother, 2009).

Legend:
Plasmodium falciparum [1] = test: Antimicrobial activity against Plasmodium falciparum IMT 9881 harboring Pfcrt, Pfmdr1, Pfmrp, and Pfnhe-1 polymorphisms assessed as growth inhibition after 48 hrs by scintillation counting; format: functional, organism-based; details: IMT 9881, 48 h
How it was run: (§1)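 Sorbitol-synchronized (twice) culture-adapted strains were grown in type A+ human blood in RPMI 1640 with 10% human serum, 25 mM HEPES and 25 mM NaHCO3, at 37°C under 10% O2/5% CO2/85% N2. Rings (>95%) at 0.5% parasitemia and 1.5% hematocrit were exposed to drug, methanol then water, final 0.125–400 nM or 5.3–3,387 nM, with 1 μCi [3H]hypoxanthine for 48 h. IC50 from nonlinear regression versus drug-free controls.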

Plasmodium falciparum [2] = test: Antimicrobial activity against Plasmodium falciparum IMT 10354 harboring Pfcrt, Pfmdr1, Pfmrp, and Pfnhe-1 polymorphisms assessed as growth inhibition after 48 hrs by scintillation counting; format: functional, organism-based; details: IMT 10354, 48 h; how it was run: as §1
Plasmodium falciparum [3] = test: Antimicrobial activity against Plasmodium falciparum D6 harboring Pfcrt, Pfmdr1, Pfmrp, and Pfnhe-1 polymorphisms assessed as growth inhibition after 48 hrs by scintillation counting; format: functional, organism-based; details: D6, 48 h; how it was run: as §1
Plasmodium falciparum [4] = test: Antimicrobial activity against Plasmodium falciparum IMT Vol harboring Pfcrt, Pfmdr1, Pfmrp, and Pfnhe-1 polymorphisms assessed as growth inhibition after 48 hrs by scintillation counting; format: functional, organism-based; how it was run: as §1
Plasmodium falciparum [5] = test: Antimicrobial activity against Plasmodium falciparum IMT K14 harboring Pfcrt, Pfmdr1, Pfmrp, and Pfnhe-1 polymorphisms assessed as growth inhibition after 48 hrs by scintillation counting; format: functional, organism-based; details: IMT K14, 48 h; how it was run: as §1
Plasmodium falciparum [6] = test: Antimicrobial activity against Plasmodium falciparum ms4760-7 assessed as growth inhibition after 48 hrs by scintillation counting; details: ms4760-7, 48 h
Plasmodium falciparum [7] = test: Antimicrobial activity against Plasmodium falciparum IMT 31 harboring Pfcrt, Pfmdr1, Pfmrp, and Pfnhe-1 polymorphisms assessed as growth inhibition after 48 hrs by scintillation counting; format: functional, organism-based; details: IMT 31, 48 h; how it was run: as §1
Plasmodium falciparum [8] = test: Antimicrobial activity against Plasmodium falciparum IMT 8425 harboring Pfcrt, Pfmdr1, Pfmrp, and Pfnhe-1 polymorphisms assessed as growth inhibition after 48 hrs by scintillation counting; format: functional, organism-based; details: IMT 8425, 48 h; how it was run: as §1
Plasmodium falciparum [9] = test: Antimicrobial activity against Plasmodium falciparum IMT A4 harboring Pfcrt, Pfmdr1, Pfmrp, and Pfnhe-1 polymorphisms assessed as growth inhibition after 48 hrs by scintillation counting; format: functional, organism-based; details: IMT A4, 48 h
How it was run: (§2)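 Culture-adapted strains in RPMI 1640 with 10% human serum, 25 mM HEPES, 25 mM NaHCO3, type A+ blood, 10% O2/5% CO2/85% N2, 37°C; sorbitol-synchronized twice. Rings >95%, 0.5% parasitemia, 1.5% hematocrit; drug (methanol then water) final 0.125–400 nM or 5.3–3,387 nM. [3H]hypoxanthine 1 μCi/well at time zero, 48 h; freeze-thaw, harvest, scintillation; IC50 versus drug-free control by nonlinear regression of log dose-response.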

Plasmodium falciparum [10] = test: Antimicrobial activity against Plasmodium falciparum IMT K4 harboring Pfcrt, Pfmdr1, Pfmrp, and Pfnhe-1 polymorphisms assessed as growth inhibition after 48 hrs by scintillation counting; format: functional, organism-based; details: IMT K4, 48 h; how it was run: as §1
Plasmodium falciparum [11] = test: Antimicrobial activity against Plasmodium falciparum IMT 10500 harboring Pfcrt, Pfmdr1, Pfmrp, and Pfnhe-1 polymorphisms assessed as growth inhibition after 48 hrs by scintillation counting; format: functional, organism-based; details: IMT 10500, 48 h; how it was run: as §1
Plasmodium falciparum [12] = test: Antimicrobial activity against Plasmodium falciparum IMT K2 harboring Pfcrt, Pfmdr1, Pfmrp, and Pfnhe-1 polymorphisms assessed as growth inhibition after 48 hrs by scintillation counting; format: functional, organism-based; details: IMT K2, 48 h; how it was run: as §2
Plasmodium falciparum [13] = test: Antimicrobial activity against Plasmodium falciparum IMT L1 harboring Pfcrt, Pfmdr1, Pfmrp, and Pfnhe-1 polymorphisms assessed as growth inhibition after 48 hrs by scintillation counting; format: functional, organism-based; details: IMT L1, 48 h; how it was run: as §2
Plasmodium falciparum [14] = test: Antimicrobial activity against Plasmodium falciparum FCR3 harboring Pfcrt, Pfmdr1, Pfmrp, and Pfnhe-1 polymorphisms assessed as growth inhibition after 48 hrs by scintillation counting; format: functional, organism-based; details: FCR3, 48 h; how it was run: as §1
Plasmodium falciparum [15] = test: Antimicrobial activity against Plasmodium falciparum ms4760-6 assessed as growth inhibition after 48 hrs by scintillation counting; details: ms4760-6, 48 h
Plasmodium falciparum [16] = test: Antimicrobial activity against Plasmodium falciparum IMT Bres harboring Pfcrt, Pfmdr1, Pfmrp, and Pfnhe-1 polymorphisms assessed as growth inhibition after 48 hrs by scintillation counting; format: functional, organism-based; how it was run: as §1
Plasmodium falciparum [17] = test: Antimicrobial activity against Plasmodium falciparum IMT 16332 harboring Pfcrt, Pfmdr1, Pfmrp, and Pfnhe-1 polymorphisms assessed as growth inhibition after 48 hrs by scintillation counting; format: functional, organism-based; details: IMT 16332, 48 h; how it was run: as §1
Plasmodium falciparum [18] = test: Antimicrobial activity against Plasmodium falciparum IMT 6311 harboring Pfcrt, Pfmdr1, Pfmrp, and Pfnhe-1 polymorphisms assessed as growth inhibition after 48 hrs by scintillation counting; format: functional, organism-based; details: IMT 6311, 48 h; how it was run: as §1
Plasmodium falciparum [19] = test: Antimicrobial activity against Plasmodium falciparum IMT 9996 harboring Pfcrt, Pfmdr1, Pfmrp, and Pfnhe-1 polymorphisms assessed as growth inhibition after 48 hrs by scintillation counting; format: functional, organism-based; details: IMT 9996, 48 h; how it was run: as §1
Plasmodium falciparum [20] = test: Antimicrobial activity against Plasmodium falciparum FCM29 harboring Pfcrt, Pfmdr1, Pfmrp, and Pfnhe-1 polymorphisms assessed as growth inhibition after 48 hrs by scintillation counting; format: functional, organism-based; details: FCM29, 48 h; how it was run: as §2
Plasmodium falciparum [21] = test: Antimicrobial activity against Plasmodium falciparum PA harboring Pfcrt, Pfmdr1, Pfmrp, and Pfnhe-1 polymorphisms assessed as growth inhibition after 48 hrs by scintillation counting; format: functional, organism-based; how it was run: as §2
Plasmodium falciparum [22] = test: Antimicrobial activity against Plasmodium falciparum 3D7 harboring Pfcrt, Pfmdr1, Pfmrp, and Pfnhe-1 polymorphisms assessed as growth inhibition after 48 hrs by scintillation counting; format: functional, organism-based; details: 3D7, 48 h; how it was run: as §1
Plasmodium falciparum [23] = test: Antimicrobial activity against Plasmodium falciparum W2 harboring Pfcrt, Pfmdr1, Pfmrp, and Pfnhe-1 polymorphisms assessed as growth inhibition after 48 hrs by scintillation counting; format: functional, organism-based; details: W2, 48 h; how it was run: as §1
Plasmodium falciparum [24] = test: Antimicrobial activity against Plasmodium falciparum IMT 16116 harboring Pfcrt, Pfmdr1, Pfmrp, and Pfnhe-1 polymorphisms assessed as growth inhibition after 48 hrs by scintillation counting; format: functional, organism-based; details: IMT 16116, 48 h; how it was run: as §1
Plasmodium falciparum [25] = test: Antimicrobial activity against Plasmodium falciparum IMT 10336 harboring Pfcrt, Pfmdr1, Pfmrp, and Pfnhe-1 polymorphisms assessed as growth inhibition after 48 hrs by scintillation counting; format: functional, organism-based; details: IMT 10336, 48 h; how it was run: as §1

Q: With C=C[C@H]1CN2CC[C@H]1C[C@H]2[C@H](O)c1ccnc2ccc(OC)cc12 [QUININE] as the compound, how does the IC50 (Plasmodium falciparum [1]) read?
A: 57 nM

Q: And the IC50 (Plasmodium falciparum [2])?
A: 58 nM

Q: And the IC50 (Plasmodium falciparum [3])?
A: 62 nM

Q: And the IC50 (Plasmodium falciparum [4])?
A: 421 nM

Q: And the IC50 (Plasmodium falciparum [5])?
A: 1310 nM

Q: What about the IC50 (Plasmodium falciparum [6]) of the same compound?
A: 764 nM

Q: What about the IC50 (Plasmodium falciparum [7]) of the same compound?
A: 371 nM

Q: And the IC50 (Plasmodium falciparum [8])?
A: 148 nM

Q: And the IC50 (Plasmodium falciparum [9])?
A: 605 nM

Q: What about the IC50 (Plasmodium falciparum [10]) of the same compound?
A: 1030 nM

Q: What about the IC50 (Plasmodium falciparum [11]) of the same compound?
A: 210 nM

Q: And the IC50 (Plasmodium falciparum [12])?
A: 599 nM

Q: What about the IC50 (Plasmodium falciparum [13]) of the same compound?
A: 575 nM

Q: And the IC50 (Plasmodium falciparum [14])?
A: 334 nM

Q: And the IC50 (Plasmodium falciparum [15])?
A: 582 nM

Q: And the IC50 (Plasmodium falciparum [16])?
A: 500 nM

Q: What about the IC50 (Plasmodium falciparum [17]) of the same compound?
A: 83 nM

Q: What about the IC50 (Plasmodium falciparum [18]) of the same compound?
A: 453 nM

Q: And the IC50 (Plasmodium falciparum [19])?
A: 1040 nM

Q: And the IC50 (Plasmodium falciparum [20])?
A: 580 nM

Q: And the IC50 (Plasmodium falciparum [21])?
A: 625 nM

Q: And the IC50 (Plasmodium falciparum [22])?
A: 128 nM

Q: And the IC50 (Plasmodium falciparum [23])?
A: 686 nM

Q: What about the IC50 (Plasmodium falciparum [24]) of the same compound?
A: 204 nM

Q: And the IC50 (Plasmodium falciparum [25])?
A: 271 nM
